# Most compounds without a hit are left out; they make up all but 2.6% or so of the library.
# Runt-CBFb FRET: inhibitors of RUNX1 Runt–CBFb binding, primary screen, biochemical, FRET, Cerulean-Runt, Venus-CBFb, uHTS; actives 0.46% (n = 220,000); Cerulean-Runt/Venus-CBFb FRET ratio 530/480, 1 h; inhibition, % at 20 µM; AID 1496, 2009; Runt-related transcription factor 1 (Homo sapiens) + Core-binding factor subunit beta …;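 active = inhibition over about 50% at 20 µM in the single-dose screen, limit read from the data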;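 also: 0% = DMSO wells and 100% = excess unlabeled CBFb competitor control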
#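 Assay system: Cerulean-tagged RUNX1 Runt domain (FRET donor) fusion protein / Amount: 100 nM each of Venus-CBFb and Cerulean-Runt domain / Medium: Tris buffer pH 7.5 with salts and BSA / Also added: Venus-CBFb 100 nM / Schedule: 1 h complex formation plus 1 h compound treatment, room temperature / Signal: FRET fluorescence / Read-out: loss of energy transfer signal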
# IMP-1 inh-1: IMP-1 metallo-beta-lactamase inhibitors, primary screen, biochemical, epi-absorbance readout, Pseudomonas aeruginosa enzyme; metallo-beta-lactamase IMP-1 (Pseudomonas aeruginosa); purified IMP-1, nitrocefin hydrolysis, epi-absorbance fluorescence; inhibition, % at 5.6 µM; actives 0.45% (n = 290,000);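 active = inhibition above the mean plus 3 SD of all compounds in the same screening run, cut at about 4.5% in these data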;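 also: 0% = IMP-1 with DMSO and 100% = DMSO wells lacking enzyme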
#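 System – purified recombinant IMP-1 beta-lactamase · Input – IMP-1 dispensed at 0.2 nM · Timing – 15 min preincubation plus 25 min reaction at 25 °C · Signal – Epi-absorbance fluorescence, 480 nm excitation, 530 nm emission · Measure – percent IMP-1 inhibition derived from blank-referenced optical density · Controls – Enzyme-plus-DMSO low control, enzyme-free DMSO high control · Replication – singlicate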
# RanGTP-Impb inh: inhibitors of RanGTP-importin-beta interaction, primary screen, biochemical, FRET, CFP-Ran, YFP-importin-beta, homogeneous. cell-free CFP-Ran/YFP-importin-beta FRET ratio. inhibition, % (no concentration beside the values). actives 1.1% (n = 300,000);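 active = more than half of the replicate wells show a fall in the fluorescence ratio signal beyond about 16%, limit read from the data, passing the limit was not always enough; inconclusive = exactly half of the replicate wells pass the set limit; inactive = fewer than half of replicates pass the limit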;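 also: 0% = DMSO wells and 100% = Ran loaded with GDP instead of GTP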
# VIM-2 inh: VIM-2 metallo-beta-lactamase inhibitors, primary screen, biochemical, epi-absorbance readout, Pseudomonas aeruginosa enzyme; purified VIM-2, nitrocefin hydrolysis, epi-absorbance fluorescence; inhibition, % at 5.6 µM; actives 0.89% (n = 290,000); AID 1527, 2009;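 active = inhibition above the mean of all tested compounds plus 3 SD, cutoff set per screening run, cut at about 7.5% in these data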;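 also: red hydrolysis product quenches plate fluorescence so inhibitors raise well fluorescence; 0% = enzyme with DMSO and 100% = DMSO without enzyme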
# Runt-SMMHC FRET: inhibitors of RUNX1 Runt–CBFb-SMMHC binding, primary screen, biochemical, FRET, Cerulean-Runt, Venus-CBFb-SMMHC, uHTS. Runt-related transcription factor 1 (Homo sapiens) + Core-binding factor subunit beta …. Cerulean-Runt/Venus-CBFb-SMMHC FRET ratio 530/480, 1 h. inhibition, % at 20 µM. actives 0.74% (n = 220,000);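 active = mean inhibition across duplicate retests at 20 µM reaching about 50%, limit read from the data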;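 also: 0% = DMSO wells and 100% = wells with excess untagged CBFb-SMMHC; inhibitors lower the FRET ratio by blocking Runt binding to CBFb-SMMHC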
# IMP-1 inh-2: IMP-1 metallo-beta-lactamase inhibitors, confirmation, selectivity assay for selective VIM-2 inhibitor project, biochemical, epi-absorbance readout, triplicate; inhibition, % at 5.6 µM; 1,300 tested, under 10 active; purified IMP-1, nitrocefin hydrolysis, epi-absorbance fluorescence; shares compounds with VIM-2 inh; call rule not given here;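 also: 0% = enzyme with vehicle and 100% = vehicle without enzyme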
# VIM-2 FRET ctr: VIM-2 inhibitors in FRET format, confirmation, artefact control for selective VIM-2 inhibitor project, biochemical, epi-absorbance artifact exclusion | shares compounds with VIM-2 inh | purified VIM-2, CCF2 FRET substrate hydrolysis | inhibition, % at 5.6 µM | actives 23% (n = 1,300);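 active = inhibition above the mean of all tested compounds plus 3 SD, cut at about 19% in these data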;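 also: 0% = VIM-2 plus DMSO and 100% = no enzyme wells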
# TEM-1 counter: TEM-1 serine beta-lactamase inhibitors, counter-screen for VIM-2 inhibitor project, biochemical, epi-absorbance, HTS. shares compounds with VIM-2 inh. Purified TEM-1, nitrocefin hydrolysis, epi-absorbance fluorescence. inhibition, % at 5.6 µM. actives 3% (n = 1,300). AID 1866, 2009;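 active = inhibition above that campaign's mean inhibition plus 3 SD, cut at about 0.46% in these data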;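 also: 0% = TEM-1 with DMSO and 100% = TEM-1 with 100 µM potassium clavulanate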
# Target sequence (P62593 whole entry, looked up): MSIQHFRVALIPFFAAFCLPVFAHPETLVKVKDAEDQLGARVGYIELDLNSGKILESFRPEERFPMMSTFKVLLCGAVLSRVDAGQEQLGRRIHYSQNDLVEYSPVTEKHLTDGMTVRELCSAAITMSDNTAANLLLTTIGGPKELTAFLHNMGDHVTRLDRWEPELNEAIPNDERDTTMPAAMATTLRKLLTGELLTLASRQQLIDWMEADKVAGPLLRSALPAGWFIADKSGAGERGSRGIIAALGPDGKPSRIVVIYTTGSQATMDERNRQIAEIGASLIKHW
# VIM-2 confirm 2: VIM-2 metallo-beta-lactamase inhibitors, confirmation, biochemical, epi-absorbance, hits shared with IMP-1 screen. shares compounds with VIM-2 inh. inhibition, % at 5.6 µM. actives 96% (n = 1,300). AID 2187, 2009. purified VIM-2, nitrocefin hydrolysis;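 active = inhibition of the VIM-2 beta-lactamase enzyme above about 11% from the earlier first-round screen, limit read from the data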;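 also: 0% = VIM-2 with DMSO and 100% = buffer wells without enzyme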
# YIC counter: YIC intramolecular FRET probe signal interference, dose response, counter-screen for RanGTP-importin-beta inhibitor project, biochemical, fluorescence FRET; IC50, µM; actives 40% (n = 1,000); shares compounds with RanGTP-Impb inh; Purified YIC probe, intramolecular FRET ratio YFP/CFP;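 active = fitted half-maximal inhibitory concentration no more than tenfold above the top dose tested; inconclusive = flat fit with 30 to 70% activity, or poor fit; inactive = half-maximal concentration beyond tenfold above the top dose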
# The depositor's hits bear a star; ? = inconclusive; . = not tested or not shown.
SMILES,Runt-CBFb FRET,IMP-1 inh-1,RanGTP-Impb inh,VIM-2 inh,Runt-SMMHC FRET,IMP-1 inh-2,VIM-2 FRET ctr,TEM-1 counter,VIM-2 confirm 2,others
Cc1sc2nc(COC(=O)Cc3ccccc3)[nH]c(=O)c2c1C,-3,0,20*,-2,-2,.,.,.,.,YIC counter=>50
COC(=O)C(O)(c1ccc(NC(=S)NC(=O)c2ccccc2)cc1)C(F)(F)F (stereo not given),1,-1,-2,-2,2,.,.,.,.,
Cc1cc(OCC(=O)NCc2ccncc2)c2c3c(c(=O)oc2c1)CCCC3,.,-2,2,40*,.,-3,2,-12,52*,
O=c1c2ccccc2nc(-c2ccccc2)n1-c1ccccc1,0,-4,-1,0,3,.,.,.,.,
CC(CN(C)C1CCN(C)CC1)c1ccccc1 (stereo not given),.,-2,1,-2,.,.,.,.,.,
CCN1CCN(c2cn[nH]c(=O)c2Cl)CC1,0,-5,-1,-4,0,.,.,.,.,
Cc1cc(OCC(=O)NC(Cc2ccc(Cl)cc2)C(=O)O)c2c3c(c(=O)oc2c1)CCC3 (stereo not given),.,-1,1,19*,.,-4,33*,-7,19*,
O=c1[nH]c(O)c(/C=C2/C=CC(c3cc(Cl)ccc3Cl)=N2)c(=O)[nH]1,115*,-3,38*,-1,80*,.,.,.,.,YIC counter=4*
Cc1cccc(C)c1OC(=O)Cc1ccccc1,-1,-1,0,-2,1,.,.,.,.,
O=[N+]([O-])c1ccc(-c2ccccc2)c([As](=O)(O)O)c1,-1,-1,-1,76*,-1,-3,82*,-3,80*,
NC(N)=N/N=C/c1ccc(N(c2ccccc2)c2ccccc2)cc1,.,-4,23*,-2,.,.,.,.,.,YIC counter=>50
O=C1C(=O)c2ccccc2-c2ccccc21,4,1,0,17*,-2,-5,-5,-4,18*,
CCOP(=O)(OCC)C(O)c1ccc2c(c1)OCO2 (stereo not given),0,-1,0,-2,-1,.,.,.,.,
O=c1[nH]c(=O)n(-c2cccc3ccccc23)c(O)c1/C=N/N1CCCCCC1,0,-4,22*,-2,0,.,.,.,.,YIC counter=>50
CNC(=O)NC(O)C(Cl)(Cl)Cl (stereo not given),.,-1,-17,0,.,.,.,.,.,
C=CCn1c(O)c(C(C)=NCCCn2ccnc2)c(=O)[nH]c1=O,0,-2,-1,58*,1,-3,-2,-6,78*,
Cc1cc(OC(C)C(=O)NCC2CCC(C(=O)O)CC2)c2c3c(c(=O)oc2c1)CCC3 (stereo not given),.,-4,-5,0,.,.,.,.,.,
CC(=NCCCn1ccnc1)c1c(O)n(-c2ccccc2)c(=O)[nH]c1=O,-1,-4,9,-2,0,.,.,.,.,
CC12CN3CCN(C1)CC(C)(C3)C2=NN,0,-4,1,-2,1,.,.,.,.,
Cn1c(O)c(/C=N/N2CCCCC2)c(=O)[nH]c1=O,-1,-1,5,0,4,.,.,.,.,
O=c1c2ccccc2[se]n1-c1ccccc1,-3,-2,-3,27*,39,-3,-87,-10,42*,
CCc1ccc(N2C(=O)NC(=O)/C(=C\c3cc(C)n(-c4cc(C(=O)O)cc(C(=O)O)c4)c3C)C2=O)cc1,.,2,19*,3,.,.,.,.,.,YIC counter=>50
Cc1cc(OC(C)C(=O)NCc2ccncc2)c2c3c(c(=O)oc2c1)CCCC3 (stereo not given),.,3,0,26*,.,-2,-4,-9,32*,
CN1CCN(c2ccc(NC(=O)Oc3ccccc3)cc2)CC1,4,-5,-3,29*,2,-5,-4,-6,24*,
COC(=O)C(O)(c1ccc(NC(=O)Oc2ccccc2)cc1)C(F)(F)F (stereo not given),-3,-3,2,-3,3,.,.,.,.,
SMILES,Runt-CBFb FRET,IMP-1 inh-1,RanGTP-Impb inh,VIM-2 inh,Runt-SMMHC FRET,IMP-1 inh-2,VIM-2 FRET ctr,TEM-1 counter,VIM-2 confirm 2,others
Cc1cc(OCC(=O)N[C@@H](Cc2ccccc2)C(=O)O)c2c3c(c(=O)oc2c1)CCC3,.,-3,?,2,.,.,.,.,.,
Cc1cc(OC(C)C(=O)NCc2ccncc2)c2c3c(c(=O)oc2c1)CCC3 (stereo not given),.,-3,0,26*,.,-3,-2,-8,42*,
COc1ccc(Cl)cc1N=Cc1c(O)n(C)c(=O)n(C)c1=O,.,-1,0,13*,.,-2,-2,-5,21*,
O=c1[nH]c(=O)n(-c2cccc3ccccc23)c(O)c1/C=N/N1CCCCC1,-1,-2,4,-3,5,.,.,.,.,
COc1cccc(CCNCc2ccc(SC)cc2)c1,0,-3,-1,-3,2,.,.,.,.,
Cc1ccc(-n2c(O)c(/C=N/N3CCCCCC3)c(=O)[nH]c2=O)cc1C,2,-4,22*,-3,2,.,.,.,.,YIC counter=>50
Cc1cc(OCC(=O)N[C@H](C(=O)O)c2ccccc2)c2c3c(c(=O)oc2c1)CCC3,.,-2,6,17*,.,-3,26*,-7,21*,
COC(=O)C1=C(c2cccc(OC)c2OC)C[C@@H]2CC[C@H]1N2C(=O)NCc1cccc2ccccc12,.,.,3,.,.,.,.,.,.,
CNCC(O)c1cc(OCc2ccccc2)c(OCc2ccccc2)cc1F (stereo not given),.,.,8,.,.,.,.,.,.,
Cc1cc(/C=C2\C(=O)NC(=O)N(c3ccc(F)cc3)C2=O)c(C)n1-c1ccc(C(=O)O)cc1,9,-2,18*,0,-9,.,.,.,.,YIC counter=>50
